Assays:
3T3-L1 adipocytes [1] = assay: Glycerol release from 3T3-L1 adipocytes treated with C26 CM; format: cell-based, mouse; conditions: 24 h
3T3-L1 adipocytes [2] = assay: LPS-induced glycerol release from 3T3-L1 adipocytes; format: cell-based, mouse; conditions: 0.5 µM or 5 µM, 1µg/ml LPS, 24 h
How it was run: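 3T3-L1 preadipocytes were differentiated with 1 μg/mL insulin, 0.25 μM dexamethasone and 0.5 mM IBMX, then used 8–12 days post-differentiation. Glycerol was measured with a glycerol kit, either directly in culture medium or in Krebs-Ringer buffer (3% BSA, 5 mM glucose) collected over 2 h after a 1 h preincubation. Experiments were repeated at least 2–3 times, each with n ≥3 technical replicates.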

[3] = Stability of the peptides in solution; format: physicochemical; conditions: peptide in solution

## MK8722
3T3-L1 adipocytes [1]; 0.5 µM or 5 µM
  C26 CM-induced lipolysis (glycerol release): reduced C26 CM-induced lipolysis dose dependently
3T3-L1 adipocytes [2]
  LPS-induced glycerol release: inhibited

## C#CC[C@H](NC(=O)[C@H](CCCCN)NC(=O)[C@H](CCCCN)NC(=O)[C@H](Cc1c[nH]c2ccccc12)NC(=O)[C@H](CCCCN)NC(=O)[C@H](CCSC)NC(=O)[C@H](CCCNC(=N)N)NC(=O)[C@H](CCCNC(=N)N)NC(=O)[C@H](CC(N)=O)NC(=O)[C@H](CCC(N)=O)NC(=O)[C@H](Cc1ccccc1)NC(=O)[C@H](Cc1c[nH]c2ccccc12)NC(=O)[C@@H](NC(=O)[C@H](CCCCN)NC(=O)[C@@H](NC(=O)[C@H](CCC(N)=O)NC(=O)[C@@H](N)CCCNC(=N)N)[C@@H](C)CC)[C@@H](C)CC)C(=O)N[C@@H](CC(N)=O)C(=O)N[C@@H](Cc1c[nH]cn1)C(=O)N[C@H](C(=O)N[C@@H](CCSC)C(=O)N[C@@H](CC(C)C)C(=O)N[C@@H](CC(N)=O)C(=O)N[C@@H](Cc1c[nH]cn1)C(=O)N[C@@H](CC(C)C)C(=O)N[C@@H](Cc1ccc(O)cc1)C(=O)N[C@@H](C)C(=O)N[C@@H](CC(C)C)C(=O)N[C@@H](CO)C(=O)N[C@H](C(=O)N[C@@H](CCCCN)C(=O)N[C@@H](CC(=O)O)C(=O)NCC(=O)N[C@H](C(N)=O)C(C)C)[C@@H](C)CC)C(C)C [Pen-X-ACIP]
[3]
  Degradation products in mass spectrometry: No degradation products were detected

## NC(=O)c1ncn([C@@H]2O[C@H](COP(=O)(O)O)[C@@H](O)[C@H]2O)c1N [AICAR, 5-aminoimidazole-4-carboxamide ribonucleotide]
3T3-L1 adipocytes [1]; indicated concentrations of AICAR
  C26 CM-induced glycerol release: reduced C26 CM-induced glycerol release at higher doses
